≈ marks a conversion by molar mass, not a printed value.
How the values were obtained:
[1] = Dissociation constant, pKa of the compound by dip probe absorption spectroscopy; assay type: physicochemical
Cytochrome P450 2C19 = Cytochrome P450 2C19 (Homo sapiens, UniProt P33261); experiment: Inhibition of CYP2C19 in human liver microsomes using mephenytoin as substrate preincubated with compound followed by NADPH addition by LC-MS/MS analysis; assay type: ADME, Microsome
Cytochrome P450 2C8 = target: T1, Cytochrome P450 2C8 (Homo sapiens, UniProt P10632); experiment: Inhibition of CYP2C8 in human liver microsomes using amodiaquine as substrate preincubated with compound followed by NADPH addition by LC-MS/MS analysis; assay type: ADME, Microsome
T1 sequence (P10632 whole entry): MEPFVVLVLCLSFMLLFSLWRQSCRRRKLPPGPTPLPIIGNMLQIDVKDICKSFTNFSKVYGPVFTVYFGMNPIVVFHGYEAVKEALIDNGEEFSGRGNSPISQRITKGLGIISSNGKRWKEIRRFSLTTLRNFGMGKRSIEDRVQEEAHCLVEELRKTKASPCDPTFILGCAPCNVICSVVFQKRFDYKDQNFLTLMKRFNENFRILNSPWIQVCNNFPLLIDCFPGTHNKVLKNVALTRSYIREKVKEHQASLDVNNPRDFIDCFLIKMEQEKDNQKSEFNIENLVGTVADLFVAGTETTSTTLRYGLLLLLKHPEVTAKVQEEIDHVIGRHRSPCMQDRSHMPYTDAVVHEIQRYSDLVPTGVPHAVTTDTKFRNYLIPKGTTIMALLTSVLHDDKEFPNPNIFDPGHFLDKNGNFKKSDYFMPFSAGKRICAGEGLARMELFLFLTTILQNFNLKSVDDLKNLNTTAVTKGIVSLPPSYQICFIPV

Cytochrome P450 2C9 = Cytochrome P450 2C9 (Homo sapiens, UniProt P11712); experiment: Inhibition of CYP2C9 in human liver microsomes using diclofenac as substrate preincubated with compound followed by NADPH addition by LC-MS/MS analysis; assay type: ADME, Microsome
Cytochrome P450 3A4 = Cytochrome P450 3A4 (Homo sapiens, UniProt P08684); experiment: Inhibition of CYP3A4 in human liver microsomes using midazolam as substrate preincubated with compound followed by NADPH addition by LC-MS/MS analysis; assay type: ADME, Microsome
Cytochrome P450 2D6 = Cytochrome P450 2D6 (Homo sapiens, UniProt P10635); experiment: Inhibition of CYP2D6 in human liver microsomes using dextromethorphan as substrate preincubated with compound followed by NADPH addition by LC-MS/MS analysis; assay type: ADME, Microsome
[2] = Octanol-water partition coefficient, logD of the compound at pH 11 by HPLC analysis; assay type: physicochemical; conditions: read-out: logD
[3] = Aqueous solubility of the compound at pH 6.8 incubated for 24 hrs under shaking condition by LC-UV analysis; assay type: physicochemical; conditions: aqueous medium
Method in brief: (§1)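 The highest concentration tested was 250 μM, so results are capped at that level. Values are reported in µg/ml.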

[4] = Lipophilicity, logP of the compound; assay type: physicochemical; conditions: octanol/water
[5] = Aqueous solubility of the compound at pH 4.5 incubated for 24 hrs under shaking condition by LC-UV analysis; assay type: physicochemical; conditions: aqueous medium; method in brief: as §1
[6] = Metabolic stability in human liver microsomes assessed as hepatic blood flow at 1 uM preincubated with compound followed by NADPH addition by LC-MS/MS analysis; assay type: ADME, Microsome; conditions: read-out: QH
[7] = Octanol-water partition coefficient, logD of the compound at pH 2 by HPLC analysis; assay type: physicochemical
[8] = Aqueous solubility of the compound at pH 2.2 incubated for 24 hrs under shaking condition by LC-UV analysis; assay type: physicochemical; conditions: aqueous medium; method in brief: as §1
[9] = Permeability of the compound at pH 7.4 by PAMPA assay; assay type: ADME; conditions: read-out: permeability
[10] = Photostability of the compound assessed as compound degradation administered as aqueous solution irradiated with UV and measured after 24 hrs by HPLC analysis
[11] = Hydrolytic stability of the compound in aqueous buffer at pH 7.4 assessed as compound decomposition measured after 3 days by HPLC analysis; assay type: physicochemical; conditions: time 3 day, read-out: Drug degradation
Method in brief: (§2)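 Compound was held for 3 days at 40 °C in 0.1 M HCl in water or in aqueous buffer at pH 7.4. Dissolution was confirmed by eye, and decomposition is reported as % loss of parent.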

[12] = Hydrolytic stability of the compound in aqueous HCl assessed as compound decomposition measured after 3 days by HPLC analysis; assay type: physicochemical; conditions: time 3 day, read-out: Drug degradation; method in brief: as §2
[13] = Photostability of the compound at pH 8.6 assessed as compound degradation administered as solution irradiated with sun light and measured after 7 days by HPLC analysis; assay type: physicochemical; conditions: time 7 day, read-out: Drug degradation
Method in brief: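 Compound in solution was kept for 7 days under "mild" light-stress conditions, with no pH adjustment. The pH listed for each compound is the solution's own intrinsic pH. Result is % degradation of parent.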

[14] = Stability of the compound at pH 7.4 assessed as half life measured after 24 hrs in presence of GSH by HPLC analysis; assay type: physicochemical; conditions: solution with GSH
[15] = Photostability of the compound assessed as compound degradation administered as solid irradiated with sun light and measured after 7 days by HPLC analysis
[16] = Cytotoxicity against human HepG2 cells assessed as cell growth inhibition incubated for 24 hrs by MTT assay; assay type: toxicity, cell-based
Method in brief: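 HepG2 human hepatoma cells were exposed to compound at concentrations up to 400 µM and viability was read by MTT. The result is given in µM.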

Chain of Cytochrome P450 2D6 (P10635 whole entry): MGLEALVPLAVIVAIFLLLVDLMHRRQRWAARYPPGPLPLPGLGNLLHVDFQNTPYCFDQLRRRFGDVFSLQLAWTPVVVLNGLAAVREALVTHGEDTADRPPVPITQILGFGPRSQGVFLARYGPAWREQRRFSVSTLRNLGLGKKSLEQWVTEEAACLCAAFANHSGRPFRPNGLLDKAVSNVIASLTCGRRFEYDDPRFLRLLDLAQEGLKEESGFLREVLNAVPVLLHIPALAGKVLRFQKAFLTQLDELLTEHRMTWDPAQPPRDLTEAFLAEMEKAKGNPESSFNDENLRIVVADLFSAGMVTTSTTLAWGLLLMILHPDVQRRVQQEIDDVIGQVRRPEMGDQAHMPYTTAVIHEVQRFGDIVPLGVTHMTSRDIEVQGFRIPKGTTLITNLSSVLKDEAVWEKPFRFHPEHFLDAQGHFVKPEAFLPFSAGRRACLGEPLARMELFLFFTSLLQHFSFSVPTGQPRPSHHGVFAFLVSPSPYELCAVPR
Chain of Cytochrome P450 2C19 (P33261 whole entry): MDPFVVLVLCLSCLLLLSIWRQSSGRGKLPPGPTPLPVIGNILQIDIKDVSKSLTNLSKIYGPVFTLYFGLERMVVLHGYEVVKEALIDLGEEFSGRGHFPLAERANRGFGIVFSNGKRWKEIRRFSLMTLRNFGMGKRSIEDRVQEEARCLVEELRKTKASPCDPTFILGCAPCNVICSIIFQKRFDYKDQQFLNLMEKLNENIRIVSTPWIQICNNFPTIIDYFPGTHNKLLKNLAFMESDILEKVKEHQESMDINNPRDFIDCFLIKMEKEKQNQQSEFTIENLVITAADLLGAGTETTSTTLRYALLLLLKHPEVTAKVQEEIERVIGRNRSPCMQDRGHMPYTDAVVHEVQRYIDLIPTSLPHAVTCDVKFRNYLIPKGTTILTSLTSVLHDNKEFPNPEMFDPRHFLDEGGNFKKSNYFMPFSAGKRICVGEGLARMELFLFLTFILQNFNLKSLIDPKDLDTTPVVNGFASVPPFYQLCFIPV
Chain of Cytochrome P450 3A4 (P08684 whole entry): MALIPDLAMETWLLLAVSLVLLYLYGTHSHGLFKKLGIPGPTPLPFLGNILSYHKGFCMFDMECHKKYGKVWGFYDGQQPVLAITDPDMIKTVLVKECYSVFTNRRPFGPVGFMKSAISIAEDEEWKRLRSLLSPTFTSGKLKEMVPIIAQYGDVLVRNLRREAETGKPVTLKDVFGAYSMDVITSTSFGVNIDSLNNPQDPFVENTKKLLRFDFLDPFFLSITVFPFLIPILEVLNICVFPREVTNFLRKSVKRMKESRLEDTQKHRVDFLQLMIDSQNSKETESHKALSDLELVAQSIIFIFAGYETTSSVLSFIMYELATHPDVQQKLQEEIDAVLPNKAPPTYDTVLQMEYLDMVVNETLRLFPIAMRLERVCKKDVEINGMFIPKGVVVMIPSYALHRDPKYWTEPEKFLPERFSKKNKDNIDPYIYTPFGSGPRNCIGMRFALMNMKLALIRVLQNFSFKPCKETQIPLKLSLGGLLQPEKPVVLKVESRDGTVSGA
Chain of Cytochrome P450 2C9 (P11712 whole entry): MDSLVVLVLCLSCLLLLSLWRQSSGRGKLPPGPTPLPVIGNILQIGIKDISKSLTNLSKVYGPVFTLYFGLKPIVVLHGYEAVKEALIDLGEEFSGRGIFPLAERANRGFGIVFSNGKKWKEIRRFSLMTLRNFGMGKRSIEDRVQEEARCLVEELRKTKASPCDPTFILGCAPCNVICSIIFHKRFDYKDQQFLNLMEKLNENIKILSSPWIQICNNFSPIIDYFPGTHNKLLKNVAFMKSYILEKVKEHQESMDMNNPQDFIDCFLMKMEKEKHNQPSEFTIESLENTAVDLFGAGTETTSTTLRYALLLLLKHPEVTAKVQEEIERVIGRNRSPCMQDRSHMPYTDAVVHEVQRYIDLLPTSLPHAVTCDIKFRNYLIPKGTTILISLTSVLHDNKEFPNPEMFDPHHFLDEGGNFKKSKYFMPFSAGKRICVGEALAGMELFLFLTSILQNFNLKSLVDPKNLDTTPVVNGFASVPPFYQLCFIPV

Row | SMILES | IC50 (Cytochrome P450 2C19) [µM] | IC50 (Cytochrome P450 2C8) [µM] | IC50 (Cytochrome P450 2C9) [µM] | IC50 (Cytochrome P450 3A4) [µM] | IC50 (Cytochrome P450 2D6) [µM] | logD [2] | solubility thermodynamic at 24 h [3] [µg/mL] | logP ([4]; read-out: logP) | solubility thermodynamic at 24 h [5] [µg/mL] | hepatic extraction ratio at 1 µM [6] | logD ([7]; read-out: logD) | solubility thermodynamic at 24 h [8] [µg/mL] | Papp [9] [×10⁻⁶ cm/s] | further results
1 | O=C(O)c1c[nH]c2ccccc12 | – | – | – | – | – | – | – | – | – | – | – | – | – | pKa [1]: 5.29
2 | O=C(O)c1ccc2ccc(C(=O)c3ccc(C(F)(F)F)cc3)c-2cc1 | > 50 | 13 | > 50 | > 50 | > 50 | – | – | – | – | – | – | – | – | –
3 | O=C(O)c1ccc2c(C(=O)c3ccccc3)cc(C(=O)c3ccccc3)c-2cc1 | > 50 | 1.5 | 12 | > 50 | > 50 | – | – | – | – | – | – | – | – | –
4 | O=C(NCCc1cnc[nH]1)c1ccc2ccc(C(=O)c3ccccc3)c-2cc1 | – | – | – | – | – | 2.3 | < 1 | 2.3 | 57 (≈ 154 µM) | 0.41 | 1.3 | > 77 | 0.3 | –
5 | CN(C)C(=O)c1ccc2cccccc1-2 | > 50 | > 50 | > 50 | > 50 | > 50 | 1.6 | > 40 | – | > 44 | 0.67 | – | > 43 | 7.6 | degraded at 24 h [10]: 100%; degraded at 72 h [11]: < 0.5%; degraded at 72 h [12]: < 0.5%; logP [4]: 1.6; degraded at 168 h [13]: 3%; half-life [14]: > 41.7 days; degraded at 168 h [15]: < 0.5%; EC50 at 24 h [16]: > 400 µM; logD [7]: 2.1
6 | COC(=O)c1ccc2ccc(C(=O)N(C)C)c-2cc1 | – | – | – | – | – | 2.1 | > 64 | 2.1 | 50 (≈ 194 µM) | – | 2.3 | > 64 | 7.4 | half-life [14]: > 41.7 days
7 | CN(C)C(=O)c1cccc2ccccc12 | – | – | – | – | – | 1.8 | > 43 | – | > 50 | < 0.23 | – | > 47 | 8.3 | degraded at 24 h [10]: < 0.5%; logP [4]: 1.8; logD [7]: 2.2
8 | CN1CCN(C(=O)c2ccc3c(c2)c(C(=O)c2ccccc2)cn3C)CC1 | – | – | – | – | – | 2 | 68 (≈ 188 µM) | 2 | 76 (≈ 210 µM) | < 0.23 | 0.7 | 78 (≈ 216 µM) | 1.9 | –
9 | NC(=O)C1CCN(C(=O)c2ccc3cccccc2-3)CC1 | > 50 | > 50 | > 50 | > 50 | > 50 | 0.6 | > 58 | – | > 57 | < 0.23 | – | > 71 | 0.5 | logP [4]: 0.6; EC50 at 24 h [16]: > 400 µM; logD [7]: 1.2
10 | Cn1cc(C(=O)c2ccccc2)c2cc(C(=O)NCCc3cnc[nH]3)ccc21 | – | – | – | – | – | 1.5 | 72 (≈ 193 µM) | 1.5 | 107 (≈ 287 µM) | 0.23 | 0.9 | 84 (≈ 226 µM) | 0.1 | –
11 | Cn1cc(C(=O)c2ccccc2)c2cc(C(=O)NCCc3c[nH]c4ccccc34)ccc21 | – | – | – | – | – | 3.5 | < 1 | 3.5 | < 1 | 0.79 | 3.6 | < 1 | 0.04 | –
12 | COc1cccc(C(=O)c2ccc3ccc(C(=O)O)ccc2-3)c1 | > 50 | 22 | > 50 | > 50 | > 50 | – | – | – | – | – | – | – | – | –
13 | COCC(=O)Nc1cc2cccccc-2c1 | 22 | > 50 | > 50 | > 50 | > 50 | – | – | – | – | – | – | – | – | EC50 at 24 h [16]: > 400 µM
14 | O=C(NCCc1c[nH]c2ccccc12)c1ccc2ccc(C(=O)c3ccccc3)c-2cc1 | – | – | – | – | – | 4.3 | < 1 | 4.3 | < 1 | 0.69 | 4.4 | < 1 | 0.03 | –
15 | CN(C)C(=O)c1cn(C)c2ccccc12 | – | – | – | – | – | 1.3 | > 51 | – | > 51 | 0.55 | – | > 51 | 6.7 | degraded at 24 h [10]: < 0.5%; logP [4]: 1.3; logD [7]: 1.8
16 | O=C(NCCc1cnc[nH]1)C1=CC2C(C(=O)c3ccccc3)=CN=C2C=C1 (stereo unspecified) | – | – | – | – | – | 0.8 | 66 (≈ 184 µM) | 0.8 | 78 (≈ 218 µM) | < 0.23 | 0.7 | > 81 | < 0.01 | –
17 | CN(C)C(=O)c1c[nH]c2ccccc12 | – | – | – | – | – | 0.4 | > 44 | – | > 47 | 0.25 | – | > 47 | 2.2 | degraded at 24 h [10]: < 0.5%; logP [4]: 0.4; logD [7]: 1.1
18 | O=C(O)c1ccc2cccccc1-2 | – | – | – | – | – | – | – | – | – | – | – | – | – | pKa [1]: 5.1
19 | C=CC(=O)N1C[C@H](Nc2ncnc3[nH]ccc23)CC[C@@H]1C [RITLECITINIB] | – | – | – | – | – | – | – | – | – | – | – | – | – | half-life [14]: 1.33 days

Reference: ChEMBL document CHEMBL5120825, “The azulene scaffold from a medicinal chemist's perspective: Physicochemical and in vitro parameters relevant for drug discovery” (Eur J Med Chem, 2022)
